Results published in ChEMBL document CHEMBL1275497, “Genetic and structural insights into the dissemination potential of the extremely broad-spectrum class A beta-lactamase KPC-2 identified in an Escherichia coli strain and an Enterobacter cloacae strain isolated from the same patient in France” (2008).
In brackets after ≈: the same amount, converted by molar mass.

Experiments:
Escherichia coli [1] = experiment: Activity of Escherichia coli 2138 beta-lactamase KPC-2 by spectrophotometry
How it was run: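 KPC-2 was expressed in E. coli BL21(DE3) grown in LB with 50 µg/ml kanamycin and induced with 0.4 mM IPTG. It was purified by Q Sepharose, then Bioscale S cation exchange with a 0–1 M NaCl gradient in 40 mM Bis-Tris pH 5.9, then Superdex 75. Km and kcat were measured spectrophotometrically at 37°C in 50 mM phosphate buffer, pH 7.0, using previously described absorption coefficients.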

Escherichia coli [2] = experiment: Antimicrobial activity against Escherichia coli TOP10 by Etest method in presence of beta-lactamase inhibitor clavulanic acid; format: functional
How it was run: (§1)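 MIC by Etest on E. coli Top10 host and its transformants. Transformants were obtained by electroporating plasmid DNA extracted from the clinical E. coli isolate.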

Escherichia coli [3] = experiment: Antimicrobial activity against Escherichia coli TOP10 by Etest method; format: functional
Escherichia coli [4] = experiment: Antimicrobial activity against Escherichia coli J53 harboring blaKPC-2 and blaTEM-1 by Etest method; format: functional
How it was run: (§2)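 Strain is an E. coli J53 (rifampin-resistant) transconjugant from E. cloacae 7506. Donor and recipient were mixed at 1:1 and 4:1, shaken in brain heart infusion at 37°C for 3 h, then held on a filter on BHI agar for 18 h at 37°C. Transconjugants were selected on LB agar with ampicillin 100 µg/ml, ticarcillin 50 µg/ml and rifampin 1000 µg/ml. MICs were read by Etest.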

Escherichia coli [5] = experiment: Antimicrobial activity against Escherichia coli J53 by Etest method in presence of beta-lactamase inhibitor clavulanic acid; format: functional
How it was run: (§3)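 MIC by Etest on E. coli J53 (Rifr) recipient and its transconjugants. Transconjugants came from liquid and solid mating at 1:1 and 4:1 recipient:donor ratios in brain heart infusion (37°C, 3 h), then filter mating for 18 h at 37°C. Selection was on LB agar with ampicillin (100 µg/ml), ticarcillin (50 µg/ml) and rifampin (1000 µg/ml).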

Escherichia coli [6] = experiment: Antimicrobial activity against Escherichia coli J53 by Etest method; format: functional
Escherichia coli [7] = experiment: Antimicrobial activity against blaKPC-2 and blaTEM-1 Escherichia coli 2138 by Etest method in presence of beta-lactamase inhibitor clavulanic acid; format: functional
How it was run: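 MIC read by Etest on the clinical E. coli isolate recovered from a patient hospitalized in France.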

Escherichia coli [8] = experiment: Antimicrobial activity against Escherichia coli TOP10 harboring blaKPC-2 and blaTEM-1 gene by Etest method; format: functional
How it was run: (§4)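 Strain is an E. coli Top10 transformant obtained by electroporation of plasmid DNA extracted from E. coli 2138. MICs were read by Etest.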

Escherichia coli [9] = experiment: Antimicrobial activity against Escherichia coli TOP10 harboring blaKPC-2 and blaTEM-1 gene by Etest method in presence of beta-lactamase inhibitor clavulanic acid; format: functional; how it was run: as §1
Enterobacter cloacae [10] = experiment: Antimicrobial activity against blaKPC-2, blaKLUC-2 and blaTEM-1 producing Enterobacter cloacae 7506 by Etest method in presence of beta-lactamase inhibitor clavulanic acid; format: functional
Escherichia coli [11] = experiment: Antimicrobial activity against blaKPC-2 and blaTEM-1 producing Escherichia coli 2138 by Etest method; format: functional
Enterobacter cloacae [12] = experiment: Antimicrobial activity against blaKPC-2, blaKLUC-2 and blaTEM-1 producing Enterobacter cloacae 7506 by Etest method; format: functional
Escherichia coli [13] = experiment: Antimicrobial activity against Escherichia coli J53 harboring blaKPC-2 and blaTEM-1 gene by Etest method in presence of beta-lactamase inhibitor clavulanic acid; format: functional; how it was run: as §3
Escherichia coli [14] = experiment: Antimicrobial activity against blaKPC-2 producing Escherichia coli DH5alpha by Etest method; settings: DH5[alpha]
Escherichia coli [15] = experiment: Antimicrobial activity against Escherichia coli J53 by Etest method in presence of beta-lactamase inhibitor Tazobactam; format: functional
Escherichia coli [16] = experiment: Antimicrobial activity against Escherichia coli J53 harboring blaKPC-2 and blaTEM-1 gene by Etest method in presence of beta-lactamase inhibitor Tazobactam; format: functional; how it was run: as §2
Escherichia coli [17] = experiment: Antimicrobial activity against blaKPC-2 and blaTEM-1 producing Escherichia coli 2138 by Etest method in presence of beta-lactamase inhibitor Tazobactam; format: functional
Enterobacter cloacae [18] = experiment: Antimicrobial activity against blaKPC-2, blaKLUC-2 and blaTEM-1 producing Enterobacter cloacae 7506 by Etest method in presence of beta-lactamase inhibitor Tazobactam; format: functional
Escherichia coli [19] = experiment: Antimicrobial activity against Escherichia coli TOP10 by Etest method in presence of beta-lactamase inhibitor Tazobactam; format: functional
Escherichia coli [20] = experiment: Antimicrobial activity against Escherichia coli TOP10 harboring blaKPC-2 and blaTEM-1 gene by Etest method in presence of beta-lactamase inhibitor Tazobactam; format: functional; how it was run: as §4

Row | SMILES | Km (Escherichia coli [1]) [µM] | kcat (Escherichia coli [1]) [s⁻¹] | MIC (Escherichia coli [3]) [µg/mL] | MIC (Escherichia coli [4]) [µg/mL] | MIC (Escherichia coli [6]) [µg/mL] | MIC (Escherichia coli [8]) [µg/mL] | MIC (Escherichia coli [11]) [µg/mL] | MIC (Enterobacter cloacae [12]) [µg/mL] | further results
1 | CC(=O)OCC1=C(C(=O)O)N2C(=O)[C@@H](NC(=O)Cc3cccs3)[C@H]2SC1 | 141 | 106 |  |  |  |  |  |  | 
2 | CC1(C)S[C@@H]2[C@H](NC(=O)Cc3ccccc3)C(=O)N2[C@H]1C(=O)O | 44 | 45 |  |  |  |  |  |  | 
3 | CC1(C)S[C@@H]2[C@H](NC(=O)[C@H](N)c3ccccc3)C(=O)N2[C@H]1C(=O)O | 29 | 20 |  |  |  |  |  |  | 
4 | CO/N=C(\C(=O)N[C@@H]1C(=O)N2C(C(=O)O)=C(COC(N)=O)CS[C@H]12)c1ccco1 | 160 | 66 |  |  |  |  |  |  | 
5 | CO/N=C(\C(=O)N[C@@H]1C(=O)N2C(C(=O)[O-])=C(C[n+]3cccc4c3CCC4)CS[C@H]12)c1csc(N)n1 | 251 | 12 |  |  |  |  |  |  | 
6 | CC1(C)S[C@@H]2[C@H](NC(=O)[C@H](N)c3ccc(O)cc3)C(=O)N2[C@H]1C(=O)O [AMOXICILLIN] |  |  | 3 (≈ 8.21 µM) | > 256 | 3 (≈ 8.21 µM) | > 256 | > 256 | > 256 | MIC (Escherichia coli [2]): 2 µg/mL; MIC (Escherichia coli [5]): 2 µg/mL; MIC (Escherichia coli [7]): 24 µg/mL; MIC (Escherichia coli [9]): 48 µg/mL; MIC (Enterobacter cloacae [10]): 96 µg/mL; MIC (Escherichia coli [13]): 16 µg/mL
7 | C[C@H]1[C@H](NC(=O)/C(=N\OC(C)(C)C(=O)O)c2csc(N)n2)C(=O)N1S(=O)(=O)O [AZTREONAM] | 35 | 3 | 0.047 (≈ 0.108 µM) | 8 (≈ 18.4 µM) | < 0.016 | 24 (≈ 55.1 µM) | 64 (≈ 147 µM) |  | 
8 | CO/N=C(\C(=O)N[C@@H]1C(=O)N2C(C(=O)O)=C(COC(C)=O)CS[C@H]12)c1csc(N)n1 [CEFOTAXIME] | 174 | 66 | 0.047 (≈ 0.103 µM) | 4 (≈ 8.78 µM) | 0.032 (≈ 0.0703 µM) | 12 (≈ 26.3 µM) | 16 (≈ 35.1 µM) | > 32 | 
9 | CC(C)(O/N=C(\C(=O)N[C@@H]1C(=O)N2C(C(=O)[O-])=C(C[n+]3ccccc3)CS[C@H]12)c1csc(N)n1)C(=O)O [CEFTAZIDIME] |  |  | 0.19 (≈ 0.348 µM) | 2 (≈ 3.66 µM) | 0.064 (≈ 0.117 µM) | 6 (≈ 11 µM) | 8 (≈ 14.6 µM) | 32 (≈ 58.5 µM) | MIC (Escherichia coli [14]): 32 µg/mL (≈ 58.5 µM)
10 | C[C@@H](O)[C@H]1C(=O)N2C(C(=O)O)=C(SCCNC=N)C[C@H]12 [IMIPENEM ANHYDROUS] | 88 | 20 | 0.19 (≈ 0.635 µM) | 0.5 (≈ 1.67 µM) | 0.094 (≈ 0.314 µM) | 1.5 (≈ 5.01 µM) | 3 (≈ 10 µM) | 3 (≈ 10 µM) | 
11 | CCN1CCN(C(=O)N[C@@H](C(=O)N[C@@H]2C(=O)N3[C@@H]2SC(C)(C)[C@@H]3C(=O)O)c2ccccc2)C(=O)C1=O [PIPERACILLIN] | 51 | 40 | 0.75 (≈ 1.45 µM) | > 256 | 0.38 (≈ 0.734 µM) | > 256 | > 256 | > 256 | MIC (Escherichia coli [15]): 0.38 µg/mL; MIC (Escherichia coli [16]): > 256 µg/mL; MIC (Escherichia coli [17]): > 256 µg/mL; MIC (Enterobacter cloacae [18]): > 256 µg/mL; MIC (Escherichia coli [19]): 0.75 µg/mL; MIC (Escherichia coli [20]): > 256 µg/mL
12 | CC1(C)S[C@@H]2[C@H](NC(=O)[C@H](C(=O)O)c3ccsc3)C(=O)N2[C@H]1C(=O)O [TICARCILLIN] |  |  | 1.5 (≈ 3.9 µM) | > 256 | 1.5 (≈ 3.9 µM) | > 256 | > 256 | > 256 | 
